The values below come from ChEMBL document CHEMBL3779865, “Discovery of Benzo[cd]indol-2(1H)-ones as Potent and Specific BET Bromodomain Inhibitors: Structure-Based Virtual Screening, Optimization, and Biological Evaluation” (J Med Chem, 2016).

Data set [1] addresses T1, Bromodomain-containing protein 1 (Homo sapiens) (UniProt O95696).
T1 sequence (whole entry): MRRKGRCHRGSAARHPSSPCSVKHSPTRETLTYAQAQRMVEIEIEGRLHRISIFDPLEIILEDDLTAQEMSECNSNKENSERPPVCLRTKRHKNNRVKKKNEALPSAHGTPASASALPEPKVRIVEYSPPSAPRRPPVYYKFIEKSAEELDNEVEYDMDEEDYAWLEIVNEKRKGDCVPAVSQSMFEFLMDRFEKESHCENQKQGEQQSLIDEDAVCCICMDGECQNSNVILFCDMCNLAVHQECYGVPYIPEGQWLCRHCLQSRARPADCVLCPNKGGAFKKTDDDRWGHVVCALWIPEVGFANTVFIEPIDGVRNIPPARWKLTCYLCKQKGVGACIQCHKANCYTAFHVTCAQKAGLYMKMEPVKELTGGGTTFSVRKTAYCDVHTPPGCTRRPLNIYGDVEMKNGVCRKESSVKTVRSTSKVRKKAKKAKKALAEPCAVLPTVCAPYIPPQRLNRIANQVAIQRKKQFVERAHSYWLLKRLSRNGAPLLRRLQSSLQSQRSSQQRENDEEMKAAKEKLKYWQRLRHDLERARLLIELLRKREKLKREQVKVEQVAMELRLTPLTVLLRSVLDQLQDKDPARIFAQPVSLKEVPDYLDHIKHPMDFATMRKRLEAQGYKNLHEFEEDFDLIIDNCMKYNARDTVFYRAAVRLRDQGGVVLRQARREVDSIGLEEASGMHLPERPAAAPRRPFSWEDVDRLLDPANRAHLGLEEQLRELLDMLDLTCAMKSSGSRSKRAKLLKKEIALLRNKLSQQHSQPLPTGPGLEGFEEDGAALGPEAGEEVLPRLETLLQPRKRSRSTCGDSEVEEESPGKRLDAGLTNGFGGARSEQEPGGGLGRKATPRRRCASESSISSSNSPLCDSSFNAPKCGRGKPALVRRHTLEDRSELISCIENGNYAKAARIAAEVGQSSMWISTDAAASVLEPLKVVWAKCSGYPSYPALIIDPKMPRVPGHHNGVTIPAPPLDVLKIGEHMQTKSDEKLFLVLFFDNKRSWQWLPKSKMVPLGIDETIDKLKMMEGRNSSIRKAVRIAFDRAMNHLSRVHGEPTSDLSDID
Kind of data set: Binding affinity to human His6-tagged BRD1 (E556 to A688 residues) expressed in Escherichia coli BL21(DE3) cells at 200 uM incubated for 30 mins by SYPRO orange staining based fluorescence thermal shift assay. A digest of the protocol:
(§1)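 His6-tagged bromodomain constructs expressed in E. coli BL21(DE3) (grown at 25 °C to OD600 ~1.0, induced with 0.1 mM IPTG at 16 °C for 16 h). Purified by Ni affinity then gel filtration. Final 10 μM protein and 200 μM compound in 10 mM HEPES pH 7.5, 150 mM NaCl, DMSO ≤1%. SYPRO Orange 1:1000, 30 min on ice. Melt 30–75 °C at 0.3 °C/min. Triplicates. Tm from Boltzmann fit; ΔTm = Tm with minus without compound.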

In data set [2] the target is Histone acetyltransferase KAT2B (Homo sapiens) (UniProt Q92831). Briefly: Binding affinity to human His6-tagged PCAF (G715 to D831 residues) expressed in Escherichia coli BL21(DE3) cells at 200 uM incubated for 30 mins by SYPRO orange staining based fluorescence thermal shift assay. A digest of the protocol:
as §1

Data set [3] deals with T2, Bromodomain-containing protein 9 (Homo sapiens) (UniProt Q9H8M2).
T2 sequence (whole entry): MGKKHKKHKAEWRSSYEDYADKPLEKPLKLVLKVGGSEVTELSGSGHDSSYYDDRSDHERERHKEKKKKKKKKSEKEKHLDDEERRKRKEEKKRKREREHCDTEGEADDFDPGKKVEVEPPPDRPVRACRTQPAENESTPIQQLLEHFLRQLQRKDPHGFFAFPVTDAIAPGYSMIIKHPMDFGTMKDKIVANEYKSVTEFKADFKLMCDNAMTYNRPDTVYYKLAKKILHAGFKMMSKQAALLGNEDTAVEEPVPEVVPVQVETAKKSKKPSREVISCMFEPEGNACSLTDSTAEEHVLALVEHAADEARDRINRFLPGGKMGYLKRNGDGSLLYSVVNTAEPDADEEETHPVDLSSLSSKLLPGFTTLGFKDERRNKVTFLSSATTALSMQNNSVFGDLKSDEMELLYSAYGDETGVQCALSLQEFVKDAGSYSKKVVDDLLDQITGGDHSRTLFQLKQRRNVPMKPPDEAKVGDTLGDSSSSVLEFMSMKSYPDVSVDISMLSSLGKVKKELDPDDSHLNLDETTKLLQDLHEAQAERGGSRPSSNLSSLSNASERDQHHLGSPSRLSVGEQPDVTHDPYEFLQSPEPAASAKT
Briefly: Binding affinity to human His6-tagged BRD9 (L14 to Q134 residues) expressed in Escherichia coli BL21(DE3) cells at 200 uM incubated for 30 mins by SYPRO orange staining based fluorescence thermal shift assay. The essentials:
as §1

Data set [4] addresses Transcription initiation factor TFIID subunit 1 (Homo sapiens) (UniProt P21675). Briefly: Binding affinity to human His6-tagged TAF1 bromodomain 1 (R1377 to D1503 residues) expressed in Escherichia coli BL21(DE3) cells at 200 uM incubated for 30 mins by SYPRO orange staining based fluorescence thermal shift assay. A digest of the protocol:
as §1

For data set [5], the target named is T3, Bromodomain-containing protein 4 (Homo sapiens, UniProt O60885). Briefly: Binding affinity to human His6-tagged BRD4 bromodomain 1 (N44 to E168 residues) expressed in Escherichia coli BL21(DE3) cells by isothermal titration calorimetry.
Data set [6] concerns MV4-11. Briefly: Antiproliferative activity against human MV4-11 cells after 72 hrs by CCK8 assay. Format: functional, cell-based. The settings on record: Homo sapiens, MV4-11, 72 h; read-out: IC50. A general note: Tetrazolium dyes change colour on reduction, which living cells bring about.
Data set [7] has as its target CREB-binding protein (Homo sapiens) (UniProt Q92793). Kind of data set: Binding affinity to human His6-tagged CREBBP (R1081 to G1197 residues) expressed in Escherichia coli BL21(DE3) cells at 200 uM incubated for 30 mins by SYPRO orange staining based fluorescence thermal shift assay. The essentials: as §1
The target of data set [8] is Bromodomain adjacent to zinc finger domain protein 2B (Homo sapiens) (UniProt Q9UIF8). Briefly: Binding affinity to human His6-tagged BAZ2B (S1858 to S1972 residues) expressed in Escherichia coli BL21(DE3) cells at 200 uM incubated for 30 mins by SYPRO orange staining based fluorescence thermal shift assay. The essentials:
as §1

The target in data set [9] is T3, Bromodomain-containing protein 4.
The target in data set [10] is Histone-lysine N-methyltransferase ASH1L (Homo sapiens) (UniProt Q9NR48). Briefly: Binding affinity to human His6-tagged ASH1L (E2433 to E2564 residues) expressed in Escherichia coli BL21(DE3) cells at 200 uM incubated for 30 mins by SYPRO orange staining based fluorescence thermal shift assay. The essentials:
as §1

Data set [11] relates to MV4-11. Briefly: Growth inhibition of human MV4-11 cells at 10 uM after 72 hrs by CCK8 assay. Format: functional. The settings on record: MV4-11, 72 h, read-out: GI.
Data set [12] concerns the target Bromodomain testis-specific protein (Homo sapiens) (UniProt Q58F21). Kind of data set: Binding affinity to human His6-tagged BRDT bromodomain 1 (N21 to E137 residues) expressed in Escherichia coli BL21(DE3) cells at 200 uM incubated for 30 mins by SYPRO orange staining based fluorescence thermal shift assay. A digest of the protocol: as §1
For data set [13], the target named is Bromodomain-containing protein 3 (Homo sapiens) (UniProt Q15059). Kind of data set: Binding affinity to human His6-tagged BRD3 bromodomain 1 (P24 to E144 residues) expressed in Escherichia coli BL21(DE3) cells at 200 uM incubated for 30 mins by SYPRO orange staining based fluorescence thermal shift assay. A digest of the protocol: as §1
For data set [14], the target named is T3, Bromodomain-containing protein 4. Kind of data set: Inhibition of human His6-tagged BRD4 bromodomain 1 (N44 to E168 residues) expressed in Escherichia coli BL21(DE3) cells using biotin-H4KAc4 as substrate incubated for 2 hrs by alphascreen assay. (Alpha assays give light when donor and acceptor beads are brought close together.)
Data set [15] deals with Histone acetyltransferase p300 (Homo sapiens) (UniProt Q09472). Kind of data set: Binding affinity to human His6-tagged EP300 (A1040 to G1161 residues) expressed in Escherichia coli BL21(DE3) cells at 200 uM incubated for 30 mins by SYPRO orange staining based fluorescence thermal shift assay. The essentials:
as §1

Data set [16] concerns the target Bromodomain-containing protein 2 (Homo sapiens) (UniProt P25440). Briefly: Binding affinity to human His6-tagged BRD2 bromodomain 1 (K77 to N194 residues) expressed in Escherichia coli BL21(DE3) cells at 200 uM incubated for 30 mins by SYPRO orange staining based fluorescence thermal shift assay. A digest of the protocol: as §1
Data set [17] can be described thus: Apparent permeability from basolateral to apical side in human Caco2 cells assessed as drug recovery at 10 uM incubated for 1 hr by HPLC-MS/MS analysis. In kind it is ADME, cell-based. The following applies: Caco-2, read-out: Drug recovery. For orientation: Caco-2 monolayers are a common model of the intestinal barrier.
Data set [18] in a line: Apparent permeability from apical to basolateral side in human Caco2 cells at 10 uM incubated for 1 hr by HPLC-MS/MS analysis. In kind it is ADME, cell-based. The following applies: Caco-2.
Data set [19] can be described thus: Apparent permeability from basolateral to apical side in human Caco2 cells at 10 uM incubated for 1 hr by HPLC-MS/MS analysis. The settings on record: Caco-2. In kind it is ADME, cell-based.
Data set [20] is described as follows: Apparent permeability from apical to basolateral side in human Caco2 cells assessed as drug recovery at 10 uM incubated for 1 hr by HPLC-MS/MS analysis. Format: ADME, cell-based. The settings on record: Caco-2, read-out: Drug recovery.
Data set [21] has as its system HT-29. Briefly: Antiproliferative activity against human HT-29 cells after 72 hrs by CCK8 assay. The following applies: Homo sapiens, HT-29, 72 h; read-out: IC50. Format: functional, cell-based.
Data set [22] in a line: Antiproliferative activity against human HL60 cells after 72 hrs by CCK8 assay. Format: functional, cell-based, HL-60. The settings on record: Homo sapiens, HL-60, 72 h; read-out: IC50.

Transcription initiation factor TFIID subunit 1 (Homo sapiens), sequence (P21675 whole entry, the tested form may be a part): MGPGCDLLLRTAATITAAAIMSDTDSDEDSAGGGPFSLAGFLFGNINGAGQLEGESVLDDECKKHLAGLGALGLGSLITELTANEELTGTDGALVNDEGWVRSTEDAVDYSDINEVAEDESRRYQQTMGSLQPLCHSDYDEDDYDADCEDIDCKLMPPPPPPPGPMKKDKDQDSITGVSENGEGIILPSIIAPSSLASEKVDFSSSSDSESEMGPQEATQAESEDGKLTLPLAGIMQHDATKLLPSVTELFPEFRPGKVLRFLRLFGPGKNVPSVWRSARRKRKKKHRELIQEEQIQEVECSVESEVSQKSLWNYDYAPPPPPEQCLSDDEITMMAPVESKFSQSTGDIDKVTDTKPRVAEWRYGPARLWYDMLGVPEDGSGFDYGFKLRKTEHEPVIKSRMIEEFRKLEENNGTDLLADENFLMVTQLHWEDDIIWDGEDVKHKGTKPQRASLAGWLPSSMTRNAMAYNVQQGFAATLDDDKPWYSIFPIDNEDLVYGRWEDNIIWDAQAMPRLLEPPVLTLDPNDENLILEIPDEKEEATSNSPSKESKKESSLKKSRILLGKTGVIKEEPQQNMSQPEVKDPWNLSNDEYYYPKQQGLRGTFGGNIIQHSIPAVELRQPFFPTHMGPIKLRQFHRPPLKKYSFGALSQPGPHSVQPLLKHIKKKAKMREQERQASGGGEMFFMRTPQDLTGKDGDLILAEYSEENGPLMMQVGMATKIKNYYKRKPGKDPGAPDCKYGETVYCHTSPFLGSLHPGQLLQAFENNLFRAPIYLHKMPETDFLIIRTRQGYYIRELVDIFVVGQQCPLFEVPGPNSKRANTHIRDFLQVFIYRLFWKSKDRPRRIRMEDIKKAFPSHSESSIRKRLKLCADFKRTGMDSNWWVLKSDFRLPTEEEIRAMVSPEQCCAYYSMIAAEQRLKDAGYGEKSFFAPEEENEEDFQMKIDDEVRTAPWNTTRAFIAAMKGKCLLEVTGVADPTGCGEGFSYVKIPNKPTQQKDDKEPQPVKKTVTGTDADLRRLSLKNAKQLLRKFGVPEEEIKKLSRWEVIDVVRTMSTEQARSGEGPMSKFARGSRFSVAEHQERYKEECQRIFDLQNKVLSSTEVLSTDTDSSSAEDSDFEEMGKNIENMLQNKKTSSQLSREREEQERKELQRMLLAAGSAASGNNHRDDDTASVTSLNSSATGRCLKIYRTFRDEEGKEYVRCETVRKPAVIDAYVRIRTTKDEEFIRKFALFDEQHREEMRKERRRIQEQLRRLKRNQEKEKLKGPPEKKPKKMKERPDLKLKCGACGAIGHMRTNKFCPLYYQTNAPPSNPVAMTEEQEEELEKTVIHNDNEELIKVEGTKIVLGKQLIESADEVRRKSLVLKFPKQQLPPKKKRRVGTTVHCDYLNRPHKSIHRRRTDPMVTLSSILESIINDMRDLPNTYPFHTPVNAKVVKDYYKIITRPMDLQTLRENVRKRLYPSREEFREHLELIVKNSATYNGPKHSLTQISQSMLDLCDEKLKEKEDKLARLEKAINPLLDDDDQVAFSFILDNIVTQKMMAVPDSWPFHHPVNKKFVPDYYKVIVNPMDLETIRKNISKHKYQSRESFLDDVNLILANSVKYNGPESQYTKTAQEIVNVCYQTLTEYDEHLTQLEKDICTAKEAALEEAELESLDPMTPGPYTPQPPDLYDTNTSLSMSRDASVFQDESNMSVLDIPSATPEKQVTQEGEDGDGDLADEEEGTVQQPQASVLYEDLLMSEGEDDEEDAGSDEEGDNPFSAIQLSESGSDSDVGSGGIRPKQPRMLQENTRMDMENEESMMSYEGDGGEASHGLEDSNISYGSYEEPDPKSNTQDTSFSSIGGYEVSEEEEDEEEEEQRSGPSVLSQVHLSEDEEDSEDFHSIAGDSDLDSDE
Bromodomain-containing protein 2 (Homo sapiens), sequence (P25440 whole entry, looked up, the tested form may be a part): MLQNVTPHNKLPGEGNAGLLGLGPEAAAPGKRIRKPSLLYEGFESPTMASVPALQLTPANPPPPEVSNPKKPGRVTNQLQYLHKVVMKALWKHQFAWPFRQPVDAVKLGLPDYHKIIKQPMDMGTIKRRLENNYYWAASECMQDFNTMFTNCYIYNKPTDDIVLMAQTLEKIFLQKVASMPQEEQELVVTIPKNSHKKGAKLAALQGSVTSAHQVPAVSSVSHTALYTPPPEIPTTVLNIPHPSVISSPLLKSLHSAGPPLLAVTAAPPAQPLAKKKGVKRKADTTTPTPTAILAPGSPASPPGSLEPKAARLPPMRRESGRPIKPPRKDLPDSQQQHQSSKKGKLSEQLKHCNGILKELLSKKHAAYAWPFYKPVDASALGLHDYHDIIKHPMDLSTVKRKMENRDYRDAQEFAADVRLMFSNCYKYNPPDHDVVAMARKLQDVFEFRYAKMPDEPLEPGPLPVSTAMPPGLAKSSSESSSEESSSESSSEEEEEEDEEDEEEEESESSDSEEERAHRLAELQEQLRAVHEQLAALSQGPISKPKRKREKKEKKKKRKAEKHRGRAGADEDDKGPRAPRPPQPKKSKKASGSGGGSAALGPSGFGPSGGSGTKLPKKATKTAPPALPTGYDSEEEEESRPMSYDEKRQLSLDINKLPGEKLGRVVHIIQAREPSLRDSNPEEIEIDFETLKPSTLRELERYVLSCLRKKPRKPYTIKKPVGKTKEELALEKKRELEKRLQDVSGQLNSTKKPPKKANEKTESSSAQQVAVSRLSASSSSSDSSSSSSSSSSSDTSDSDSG
Histone acetyltransferase KAT2B (Homo sapiens), sequence (Q92831 whole entry, looked up, the tested form may be a part): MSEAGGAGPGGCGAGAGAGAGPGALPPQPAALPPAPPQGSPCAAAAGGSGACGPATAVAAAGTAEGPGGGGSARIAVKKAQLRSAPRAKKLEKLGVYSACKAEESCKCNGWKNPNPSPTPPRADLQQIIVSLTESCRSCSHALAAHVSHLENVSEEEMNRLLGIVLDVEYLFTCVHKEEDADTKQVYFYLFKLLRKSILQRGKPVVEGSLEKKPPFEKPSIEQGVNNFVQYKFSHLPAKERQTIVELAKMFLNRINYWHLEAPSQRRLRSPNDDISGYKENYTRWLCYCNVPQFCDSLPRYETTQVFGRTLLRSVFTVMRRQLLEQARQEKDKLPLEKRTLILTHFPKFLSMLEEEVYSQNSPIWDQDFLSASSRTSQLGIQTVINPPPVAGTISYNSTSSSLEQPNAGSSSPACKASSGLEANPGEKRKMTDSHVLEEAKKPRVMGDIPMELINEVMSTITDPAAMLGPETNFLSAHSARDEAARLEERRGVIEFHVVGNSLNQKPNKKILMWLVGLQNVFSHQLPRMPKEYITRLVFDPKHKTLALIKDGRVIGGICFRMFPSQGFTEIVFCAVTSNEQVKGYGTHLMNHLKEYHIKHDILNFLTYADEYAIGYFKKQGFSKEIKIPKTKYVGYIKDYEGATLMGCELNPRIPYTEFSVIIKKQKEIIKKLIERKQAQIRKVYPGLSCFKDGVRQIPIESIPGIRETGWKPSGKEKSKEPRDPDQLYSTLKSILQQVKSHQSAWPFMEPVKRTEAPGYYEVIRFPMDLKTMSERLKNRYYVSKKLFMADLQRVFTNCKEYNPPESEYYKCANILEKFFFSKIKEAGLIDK
Bromodomain-containing protein 3 (Homo sapiens), sequence (Q15059 2-726 limits assumed): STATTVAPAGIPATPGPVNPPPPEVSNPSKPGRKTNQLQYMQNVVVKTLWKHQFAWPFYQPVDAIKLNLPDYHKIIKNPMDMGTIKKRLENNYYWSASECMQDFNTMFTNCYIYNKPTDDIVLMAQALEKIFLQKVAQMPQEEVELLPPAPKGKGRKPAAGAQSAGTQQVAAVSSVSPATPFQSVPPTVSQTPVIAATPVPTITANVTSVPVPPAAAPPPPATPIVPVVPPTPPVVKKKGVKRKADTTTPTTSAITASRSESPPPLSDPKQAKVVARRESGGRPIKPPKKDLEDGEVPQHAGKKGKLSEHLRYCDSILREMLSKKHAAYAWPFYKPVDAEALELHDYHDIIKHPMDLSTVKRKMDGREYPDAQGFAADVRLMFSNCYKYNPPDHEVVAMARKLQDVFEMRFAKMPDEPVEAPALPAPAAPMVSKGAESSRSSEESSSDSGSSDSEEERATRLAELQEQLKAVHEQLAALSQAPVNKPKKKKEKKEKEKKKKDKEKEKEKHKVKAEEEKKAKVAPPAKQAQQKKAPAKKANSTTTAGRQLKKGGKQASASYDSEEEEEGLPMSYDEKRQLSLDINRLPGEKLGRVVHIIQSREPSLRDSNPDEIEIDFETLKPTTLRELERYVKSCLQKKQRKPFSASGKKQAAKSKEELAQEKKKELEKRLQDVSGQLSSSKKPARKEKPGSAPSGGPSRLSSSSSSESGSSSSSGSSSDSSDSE

For `CCN1C(=O)c2cccc3c(NS(=O)(=O)c4ccc(F)cc4F)ccc1c23`, the ΔTm (usually the shift of the melting midpoint relative to a reference) was 1.6 °C in [1]; 3.6 °C in data set [2]; 3 °C in [3]; -1 °C in [4]; 2 °C in data set [7]; -5.7 °C in data set [8]. In addition, the ΔTm in [9] worked out at 9.5 °C; in [10], 2.9 °C; in [12] it was 6.6 °C; in [13], 7.8 °C; in [15], 4.5 °C; in [16], 5.5 °C. For the same compound, in data set [5], binding was characterised by a dissociation constant (Kd) of 275 nM. The 50% inhibitory concentration (IC50) – broadly, the concentration needed to halve the response being measured – in data set [6] worked out at 4190 nM; in data set [14] it was 120 nM. The inhibition of growth at 10 µM in data set [11] was found to be 25%.

For the compound `C[C@H]1O[C@@H](O[C@H]2[C@@H](O)C[C@H](O[C@H]3[C@@H](O)C[C@H](O[C@H]4CC[C@@]5(C)[C@H](CC[C@@H]6[C@@H]5C[C@@H](O)[C@]5(C)[C@@H](C7=CC(=O)OC7)CC[C@]65O)C4)O[C@@H]3C)O[C@@H]2C)C[C@H](O)[C@@H]1O` [DIGOXIN], the recovery at 1 h, 10 µM in data set [17] worked out at 111%; in data set [20], 107%. Also, in [18], the Papp A→B (commonly the apparent permeability from the apical to the basolateral side of a cell layer) at 1 h, 10 µM came to 1.6 ×10⁻⁶ cm/s. Further, the basolateral-to-apical permeability (Papp B→A) (commonly how fast a substance crosses the layer from the basolateral side) at 1 h, 10 µM in data set [19] was 17.7 ×10⁻⁶ cm/s.

As for `CCN1C(=O)c2cccc3c(NS(=O)(=O)c4cc(Cl)ccc4OC)ccc1c23`, the thermal shift (ΔTm) in data set [1] was 0.1 °C; in data set [2], 0 °C; in data set [3], 2.4 °C; in data set [4], -0.1 °C; in data set [7], 0 °C; in data set [8], 0.6 °C. The thermal shift (ΔTm) in data set [9] is 8.5 °C; in data set [10], -0.9 °C; in data set [12], 5.5 °C; in data set [13], 7.3 °C; in data set [15], 1.2 °C; in data set [16], 5.9 °C. Moreover, the Kd (usually the constant that tells how readily two partners part at equilibrium) in data set [5] is 180 nM. The IC50 in data set [6] amounted to 2840 nM; in data set [21], 8200 nM; in data set [14] it was 470 nM; in [22], 3000 nM.
